Data as given in ChEMBL document CHEMBL1157349, “2-Substituted piperazine-derived imidazole carboxamides as potent and selective CCK1R agonists for the treatment of obesity” (Bioorg Med Chem Lett, 2008).
pEC50, pIC50: −log10 of the molar value.

How the values were obtained:
[1] = target: T1, Cholecystokinin receptor type A (Homo sapiens, UniProt P32238); assay: Agonist activity at human CCK1 receptor; type: functional
T1 sequence (P32238 whole entry): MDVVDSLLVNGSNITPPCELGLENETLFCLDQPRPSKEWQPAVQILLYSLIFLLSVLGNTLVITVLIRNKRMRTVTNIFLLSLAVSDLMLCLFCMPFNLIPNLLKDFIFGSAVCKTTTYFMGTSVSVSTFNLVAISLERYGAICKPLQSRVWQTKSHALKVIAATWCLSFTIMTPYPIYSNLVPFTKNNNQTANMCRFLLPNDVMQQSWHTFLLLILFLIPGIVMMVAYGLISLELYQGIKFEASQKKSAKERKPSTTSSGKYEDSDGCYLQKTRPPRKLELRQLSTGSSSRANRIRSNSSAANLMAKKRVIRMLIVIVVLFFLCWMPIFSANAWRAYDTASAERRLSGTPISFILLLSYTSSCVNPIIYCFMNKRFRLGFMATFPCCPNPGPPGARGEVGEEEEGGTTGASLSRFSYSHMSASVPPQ
Outline: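 Human CCK1 receptor agonism measured in a CCK_IP3 functional assay with NFAT read-out. Values are means of ≥3 experiments, with standard deviations <75% of the average.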

[2] = target: T2, Cholecystokinin receptor type A (Homo sapiens) (UniProt P32238); assay: Agonist activity at human CCK1 receptor relative to cholecystokinin 8; type: functional
T2 sequence (whole entry): T1 sequence (P32238 whole entry)

[3] = target: T1, Cholecystokinin receptor type A; assay: Inhibition of human CCK1 receptor
[4] = target: T3, Cholecystokinin receptor type A (Mus musculus, UniProt O08786); assay: Agonist activity at mouse CCK1 receptor; type: functional
T3 sequence (O08786 whole entry): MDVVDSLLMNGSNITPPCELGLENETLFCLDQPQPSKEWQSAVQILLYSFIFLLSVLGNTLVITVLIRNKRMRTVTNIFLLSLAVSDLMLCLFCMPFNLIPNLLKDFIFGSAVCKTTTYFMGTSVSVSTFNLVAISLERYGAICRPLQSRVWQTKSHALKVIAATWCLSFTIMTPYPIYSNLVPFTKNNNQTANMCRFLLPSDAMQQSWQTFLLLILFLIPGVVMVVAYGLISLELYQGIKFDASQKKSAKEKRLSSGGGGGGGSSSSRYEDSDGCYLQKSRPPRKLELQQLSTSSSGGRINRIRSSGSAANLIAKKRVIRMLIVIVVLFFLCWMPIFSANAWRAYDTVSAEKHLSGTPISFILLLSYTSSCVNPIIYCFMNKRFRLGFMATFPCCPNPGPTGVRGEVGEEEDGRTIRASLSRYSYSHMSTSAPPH
Outline: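 Mouse CCK1 receptor agonism measured in a CCK_IP3 functional assay in K1 cells. Values are means of ≥3 experiments, with standard deviations <75% of the average.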

[5] = target: T4, Cholecystokinin receptor type A (Mus musculus) (UniProt O08786); assay: Agonist activity at mouse CCK1 receptor relative to cholecystokinin 8; type: functional
T4 sequence (whole entry): T3 sequence (O08786 whole entry)

Mus musculus [6] = assay: Suppression of 18 hrs overnight food intake in mouse at 0.3 mg/kg, po relative to control; type: functional
Outline: (§1)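 Lean mice were dosed orally in 10% Tw80 in water. Overnight food intake was measured and expressed relative to vehicle-dosed mice.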

Mus musculus [7] = assay: Suppression of 18 hrs overnight food intake in mouse at 3 mg/kg, po relative to control; type: functional; outline: as §1
[8] = Volume of distribution in mouse at 1 mg/kg, iv and 10 mg/kg, po; type: ADME, organism-based; conditions: in vivo
Mus musculus [9] = assay: AUC in mouse at 10 mg/kg, po; type: ADME, organism-based, Plasma; parameters: dose 10 mg/kg, route oral; conditions: in vivo
[10] = Half life in mouse at 1 mg/kg, iv and 10 mg/kg, po; type: ADME, organism-based; conditions: in vivo
Mus musculus [11] = assay: Oral bioavailability in mouse at 10 mg/kg; type: ADME, organism-based; conditions: in vivo
[12] = Cmax in mouse at 10 mg/kg, po; type: ADME, organism-based; parameters: dose 10 mg/kg, route oral; conditions: in vivo
[13] = Tmax in mouse at 1 mg/kg, iv and 10 mg/kg, po; type: ADME, organism-based; conditions: in vivo
Mus musculus [14] = assay: Suppression of 48 hrs overnight food intake in wild type mouse at 3 mg/kg, po relative to control; type: functional
Outline: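 Wild-type and CCK1R^-/- mice received an oral dose of 3 mpk. Food intake was measured at 18 h and 48 h and compared with vehicle.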

Mus musculus [15] = organism: Mus musculus; assay: Gastrointestinal toxicity in wild type mouse; type: organism-based; conditions: in vivo
Mus musculus [16] = organism: Mus musculus; assay: Gastrointestinal toxicity in CCK1 receptor deficient mouse; type: organism-based; conditions: in vivo

Structure (SMILES) | pEC50 [1] | Activity [2] | pIC50 [3] | other results
CCOc1cccc(-n2cc(C(=O)N3CCN(c4cc(C(=O)O)c5ccccc5c4)C[C@@H]3COCC(=O)O)nc2-c2ccc(C)cc2)c1 | 10.01 | 85% | 9.85 | –
CCOc1cccc(-n2cc(C(=O)N3CCN(c4cc(C(=O)O)c5ccccc5c4)C[C@H]3CNS(C)(=O)=O)nc2-c2ccc(C)cc2F)c1 | 10.00 | 97% | 10.17 | –
CCOc1cccc(-n2cc(C(=O)N3CCN(c4cnc5ccccc5c4)C[C@H]3C(=O)NC(C)C)nc2-c2ccc(C)cc2)c1 | 9.85 | 102% | 9.62 | –
CCOc1cccc(-n2cc(C(=O)N3CCN(c4cc(C(=O)O)c5ccccc5c4)CC3)nc2-c2ccc(C)cc2)c1 | – | – | – | Activity [5]: 103%; Activity (Mus musculus [6]): 18%; Activity (Mus musculus [7]): 82%; AUC (Mus musculus [9]): 0.39 µM·h; Tmax [13]: 6.7 h
CCOc1cccc(-n2cc(C(=O)N3CCN(c4cc(C(=O)O)c5ccccc5c4)C[C@@H]3CNC(=O)NC)nc2-c2ccc(C)cc2)c1 | 9.89 | 74% | 10.10 | –
CCOc1cccc(-n2cc(C(=O)N3CCN(c4cnc5ccccc5c4)C[C@@H]3COCC(=O)O)nc2-c2ccc(C)cc2)c1 | 10.01 | 96% | 10.41 | pEC50 [4]: 9.30; Activity [5]: 84%
CCOc1cccc(-n2cc(C(=O)N3CCN(c4cnc5ccccc5c4)C[C@@H]3CNC(=O)NC)nc2-c2ccc(C)cc2)c1 | 9.80 | 70% | 9.25 | –
CCOc1cccc(-n2cc(C(=O)N3CCN(c4cnc5ccccc5c4)C[C@@H]3CNC(C)=O)nc2-c2ccc(C)cc2)c1 | 10.00 | 91% | 9.60 | –
CCOc1cccc(-n2cc(C(=O)N3CCN(c4cnc5ccccc5c4)C[C@@H]3CNS(C)(=O)=O)nc2-c2ccc(C)cc2)c1 | 9.68 | 100% | 9.37 | –
CCOc1cccc(-n2cc(C(=O)N3CCN(c4cnc5ccccc5c4)C[C@@H]3COC(C)=O)nc2-c2ccc(C)cc2)c1 | 9.60 | 104% | 9.62 | –
CCOc1cccc(-n2cc(C(=O)N3CCN(c4cnc5ccccc5c4)C[C@@H]3C(=O)NC(C)C)nc2-c2ccc(C)cc2)c1 | 9.74 | 87% | 9.68 | –
CCOc1cccc(-n2cc(C(=O)N3CCN(c4cnc5ccccc5c4)C[C@H]3CNS(C)(=O)=O)nc2-c2ccc(C)cc2)c1 | 9.34 | 117% | 9.14 | –
CCOc1cccc(-n2cc(C(=O)N3CCN(c4cnc5ccccc5c4)C[C@H]3COC(C)=O)nc2-c2ccc(C)cc2)c1 | 9.11 | 118% | 9.33 | –

Continued, in another order:

pEC50 [1] | Activity [2] | pIC50 [3] | Structure (SMILES) | other results
10.01 | 104% | 9.41 | CCOc1cccc(-n2cc(C(=O)N3CCN(c4cnc5ccccc5c4)C[C@H]3CNC(C)=O)nc2-c2ccc(C)cc2)c1 | –
10.47 | 106% | 10.39 | CCOc1cccc(-n2cc(C(=O)N3CCN(c4cc(C(=O)O)c5ccccc5c4)C[C@H]3COCC(=O)O)nc2-c2ccc(C)cc2F)c1 | –
10.28 | 103% | 10.80 | CCOc1cccc(-n2cc(C(=O)N3CCN(c4cc(C(=O)O)c5ccccc5c4)C[C@H]3C(=O)NC(C)C)nc2-c2ccc(C)cc2)c1 | pEC50 [4]: 9.96; Activity [5]: 110%; Activity (Mus musculus [6]): 19%; Activity (Mus musculus [7]): 45%; Vd [8]: 3.7 L/kg; AUC (Mus musculus [9]): 0.15 µM·h; half-life [10]: 2.5 h; F (Mus musculus [11]): 11%; Cmax [12]: 180 nM; Tmax [13]: 5.5 h
10.48 | 70% | 10.24 | CCOc1cccc(-n2cc(C(=O)N3CCN(c4cc(C(=O)O)c5ccccc5c4)C[C@H]3CNC(C)=O)nc2-c2ccc(C)cc2F)c1 | pEC50 [4]: 9.89; Activity [5]: 77%; Activity (Mus musculus [7]): 18%
10.05 | 82% | 10.74 | CCOc1cccc(-n2cc(C(=O)N3CCN(c4cnc5ccccc5c4)C[C@H]3C(=O)NCC(=O)O)nc2-c2ccc(C)cc2)c1 | pEC50 [4]: 9.96; Activity [5]: 99%
10.13 | 90% | 10.01 | CCOc1cccc(-n2cc(C(=O)N3CCN(c4cc(C(=O)O)c5ccccc5c4)C[C@H]3CNC(=O)NC)nc2-c2ccc(C)cc2F)c1 | –
10.02 | 72% | 9.92 | CCOc1cccc(-n2cc(C(=O)N3CCN(c4cc(C(=O)O)c5ccccc5c4)C[C@@H]3CNS(C)(=O)=O)nc2-c2ccc(C)cc2)c1 | –
10.09 | 94% | 9.96 | CCOc1cccc(-n2cc(C(=O)N3CCN(c4cc(C(=O)O)c5ccccc5c4)C[C@@H]3C(=O)NC(C)C)nc2-c2ccc(C)cc2)c1 | –
10.19 | 93% | 10.28 | CCOc1cccc(-n2cc(C(=O)N3CCN(c4cnc5ccccc5c4)C[C@H]3COCC(=O)O)nc2-c2ccc(C)cc2)c1 | –
10.26 | – | 10.40 | CCOc1cccc(-n2cc(C(=O)N3CCN(c4cc(C(=O)O)c5ccccc5c4)CC3)nc2-c2ccc(C)cc2F)c1 | Activity [5]: 56%; Activity (Mus musculus [6]): 13%; Activity (Mus musculus [7]): 86%; AUC (Mus musculus [9]): 0.61 µM·h; Tmax [13]: 0.6 h
10.40 | 67% | 10.10 | CCOc1cccc(-n2cc(C(=O)N3CCN(c4cc(C(=O)O)c5ccccc5c4)C[C@@H]3CNC(C)=O)nc2-c2ccc(C)cc2)c1 | –
10.15 | 94% | 11.00 | CCOc1cccc(-n2cc(C(=O)N3CCN(c4cc(C(=O)O)c5ccccc5c4)C[C@H]3C(=O)NC(C)C)nc2-c2ccc(C)cc2F)c1 | pEC50 [4]: 10.47; Activity [5]: 94%; Activity (Mus musculus [6]): 32%; Activity (Mus musculus [7]): 92%; Activity (Mus musculus [14]): 85%; Vd [8]: 0.42 L/kg; AUC (Mus musculus [9]): 0.1 µM·h; half-life [10]: 2.3 h; F (Mus musculus [11]): 4%; Cmax [12]: 180 nM; Tmax [13]: 8 h; Activity (Mus musculus [15]): Toxic; Activity (Mus musculus [16]): Non-toxic
